Measured values reported in ChEMBL document CHEMBL4382268, “Glycyrrhetinic acid derivatives containing aminophosphonate ester species as multidrug resistance reversers that block the NF-κB pathway and cell proliferation” (Bioorg Med Chem Lett, 2018).
pIC50: −log10 of the molar value.

What was measured:
L02 = test: Antiproliferative activity against human HL-7702 cells after 48 hrs by MTT assay; format: functional, cell-based; details: L02, 48 h
Outline: (§1)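 MTT read-out of antiproliferative activity across cancer lines HepG-2, NCI-H460, MGC-803, A549 and MG-63 and normal liver line HL-7702. IC50 given as mean ± S.D. of three separate experiments, each run in triplicate.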

[1] = Inhibition of TNF-alpha induced NF-kappaB activation in human A549 cells after 7 hrs by Bright-Glo luciferase reporter gene assay; format: cell-based; details: for pIC50: Homo sapiens, A549, 7 h, read-out: IC50
Outline: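 A549 cells transiently cotransfected with an NF-κB-Luc reporter and stimulated with TNF-α. Luciferase read-out of inhibition gives IC50, the mean of at least three independent experiments each with triplicates.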

HepG2 = test: Antiproliferative activity against human HepG2 cells after 48 hrs by MTT assay; format: functional, cell-based; details: HepG2, 48 h; outline: as §1
NCI-H460 = test: Antiproliferative activity against human NCI-H460 cells after 48 hrs by MTT assay; format: functional, cell-based; details: NCI-H460, 48 h; outline: as §1
MGC-803 = test: Antiproliferative activity against human MGC803 cells after 48 hrs by MTT assay; format: functional, cell-based; details: MGC-803, 48 h; outline: as §1
A549 = test: Antiproliferative activity against human A549 cells after 48 hrs by MTT assay; format: functional, cell-based; details: A549, 48 h; outline: as §1
MG-63 = test: Antiproliferative activity against human MG63 cells after 48 hrs by MTT assay; format: functional, cell-based; details: MG-63, 48 h; outline: as §1

Structure (SMILES)	pIC50 (L02)	pIC50 [1]	pIC50 (HepG2)	pIC50 (NCI-H460)	pIC50 (MGC-803)	pIC50 (A549)	pIC50 (MG-63)	IC50 ([1]; a549)
CCOP(=O)(OCC)C(Nc1ccc(CC(=O)NCCCCNC(=O)[C@@]2(C)CC[C@]3(C)CC[C@]4(C)C(=CC(=O)[C@@H]5[C@@]6(C)CC[C@H](OC(C)=O)C(C)(C)[C@@H]6CC[C@]54C)[C@@H]3C2)cc1)c1cccc(Br)c1 (some centres not stated)	< 4.30	4.57	4.32	4.32	4.38	4.40	< 4.30	
CCOP(=O)(OCC)C(Nc1ccc(CC(=O)NCCCNC(=O)[C@@]2(C)CC[C@]3(C)CC[C@]4(C)C(=CC(=O)[C@@H]5[C@@]6(C)CC[C@H](O)C(C)(C)[C@@H]6CC[C@]54C)[C@@H]3C2)cc1)c1ccc(Br)cc1 (some centres not stated)	< 4.30	< 4.52	4.45	4.69	4.45	4.50	4.60	
CCOP(=O)(OCC)C(Nc1ccc(CC(=O)NCCCNC(=O)[C@@]2(C)CC[C@]3(C)CC[C@]4(C)C(=CC(=O)[C@@H]5[C@@]6(C)CC[C@H](OC(C)=O)C(C)(C)[C@@H]6CC[C@]54C)[C@@H]3C2)cc1)c1ccc(Br)cc1 (some centres not stated)	< 4.30	4.55	4.63	4.77	4.53	4.69	4.67	
CCOP(=O)(OCC)C(Nc1ccc(CC(=O)NCCCNC(=O)[C@@]2(C)CC[C@]3(C)CC[C@]4(C)C(=CC(=O)[C@@H]5[C@@]6(C)CC[C@H](OC(C)=O)C(C)(C)[C@@H]6CC[C@]54C)[C@@H]3C2)cc1)c1ccccc1 (some centres not stated)	< 4.30	4.66	4.50	4.63	4.68	4.52	4.60	
CCOP(=O)(OCC)C(Nc1ccc(CC(=O)NCCCNC(=O)[C@@]2(C)CC[C@]3(C)CC[C@]4(C)C(=CC(=O)[C@@H]5[C@@]6(C)CC[C@H](O)C(C)(C)[C@@H]6CC[C@]54C)[C@@H]3C2)cc1)c1cccc(F)c1 (some centres not stated)	< 4.30		< 4.30	< 4.30	< 4.30	< 4.30	< 4.30	Not Active
CCOP(=O)(OCC)C(Nc1ccc(CC(=O)NCCCCNC(=O)[C@@]2(C)CC[C@]3(C)CC[C@]4(C)C(=CC(=O)[C@@H]5[C@@]6(C)CC[C@H](OC(C)=O)C(C)(C)[C@@H]6CC[C@]54C)[C@@H]3C2)cc1)c1ccc(OC)cc1 (some centres not stated)	< 4.30	5.70	4.81	4.85	4.79	4.82	4.86	
CCOP(=O)(OCC)C(Nc1ccc(CC(=O)NCCCNC(=O)[C@@]2(C)CC[C@]3(C)CC[C@]4(C)C(=CC(=O)[C@@H]5[C@@]6(C)CC[C@H](OC(C)=O)C(C)(C)[C@@H]6CC[C@]54C)[C@@H]3C2)cc1)c1cccc(F)c1 (some centres not stated)	< 4.30	< 4.52	4.42	4.53	4.56	4.47	< 4.30	
CCOP(=O)(OCC)C(Nc1ccc(CC(=O)NCCCNC(=O)[C@@]2(C)CC[C@]3(C)CC[C@]4(C)C(=CC(=O)[C@@H]5[C@@]6(C)CC[C@H](O)C(C)(C)[C@@H]6CC[C@]54C)[C@@H]3C2)cc1)c1ccccc1 (some centres not stated)	< 4.30	4.55	4.39	4.34	4.51	4.44	4.51	
CCOP(=O)(OCC)C(Nc1ccc(CC(=O)NCCCCNC(=O)[C@@]2(C)CC[C@]3(C)CC[C@]4(C)C(=CC(=O)[C@@H]5[C@@]6(C)CC[C@H](O)C(C)(C)[C@@H]6CC[C@]54C)[C@@H]3C2)cc1)c1cccc(OC)c1 (some centres not stated)	< 4.30	4.53	4.33	4.41	< 4.30	4.32	4.34	
CCOP(=O)(OCC)C(Nc1ccc(CC(=O)NCCCCNC(=O)[C@@]2(C)CC[C@]3(C)CC[C@]4(C)C(=CC(=O)[C@@H]5[C@@]6(C)CC[C@H](O)C(C)(C)[C@@H]6CC[C@]54C)[C@@H]3C2)cc1)c1cccc(F)c1 (some centres not stated)	< 4.30	< 4.52	< 4.30	< 4.30	< 4.30	< 4.30	< 4.30	
CCOP(=O)(OCC)C(Nc1ccc(CC(=O)NCCCNC(=O)[C@@]2(C)CC[C@]3(C)CC[C@]4(C)C(=CC(=O)[C@@H]5[C@@]6(C)CC[C@H](OC(C)=O)C(C)(C)[C@@H]6CC[C@]54C)[C@@H]3C2)cc1)c1cccc(OC)c1 (some centres not stated)	< 4.30	< 4.52	4.42	4.50	4.43	4.41	4.40	
